“Also recorded” adds a separate entry of the source.
How the values were obtained:
[1] = target: T1, SUGCT (Homo sapiens, UniProt Q9HAC7); assay: Fluorometric SUGCT enzyme assay coupled to HMG-CoA reductase; format: biochemical; conditions: for SUGCT inhibition at 10 μM (in words): repurchased hits
T1 sequence (Q9HAC7 31-438 limits assumed): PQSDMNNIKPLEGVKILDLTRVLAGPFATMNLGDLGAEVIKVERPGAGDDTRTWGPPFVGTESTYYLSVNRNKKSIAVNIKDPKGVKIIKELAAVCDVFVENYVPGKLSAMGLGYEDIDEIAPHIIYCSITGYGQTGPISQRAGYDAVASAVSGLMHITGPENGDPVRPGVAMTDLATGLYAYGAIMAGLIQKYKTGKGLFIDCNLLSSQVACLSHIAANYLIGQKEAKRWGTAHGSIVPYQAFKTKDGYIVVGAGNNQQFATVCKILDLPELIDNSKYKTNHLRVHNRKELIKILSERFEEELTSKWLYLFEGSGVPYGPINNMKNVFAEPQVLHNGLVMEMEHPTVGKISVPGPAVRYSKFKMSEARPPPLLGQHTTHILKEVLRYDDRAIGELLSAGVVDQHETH

[2] = system: SUGCT overexpressing GA1 HEK-293 cells; assay: C5DC in SUGCT overexpressing GA1; format: cell-based, human; conditions: treatment of SUGCT overexpressing GA1 HEK-293 cells
How it was run: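 Stable SUGCT overexpression in Flp-In 293 cells by co-transfection with Flp recombinase and selection in 100 μg/ml hygromycin B for 2–3 weeks. GCDH knocked out by CRISPR-Cas9, with single-clone sorting. Cells grown at 37°C, 5% CO2 in DMEM with 10% FBS. Metabolites extracted with cold methanol:acetonitrile:water 5:3:2 overnight at −80°C, then analysed by reverse-phase C18 LC-MS in positive mode.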

[3] = target: T2, human HMG-CoA reductase (HMGCR) (Homo sapiens, UniProt P04035); assay: Spectrophotometric HMGCR counter-screen assay; format: biochemical; conditions: up to 100 μM
T2 sequence (P04035 426-888): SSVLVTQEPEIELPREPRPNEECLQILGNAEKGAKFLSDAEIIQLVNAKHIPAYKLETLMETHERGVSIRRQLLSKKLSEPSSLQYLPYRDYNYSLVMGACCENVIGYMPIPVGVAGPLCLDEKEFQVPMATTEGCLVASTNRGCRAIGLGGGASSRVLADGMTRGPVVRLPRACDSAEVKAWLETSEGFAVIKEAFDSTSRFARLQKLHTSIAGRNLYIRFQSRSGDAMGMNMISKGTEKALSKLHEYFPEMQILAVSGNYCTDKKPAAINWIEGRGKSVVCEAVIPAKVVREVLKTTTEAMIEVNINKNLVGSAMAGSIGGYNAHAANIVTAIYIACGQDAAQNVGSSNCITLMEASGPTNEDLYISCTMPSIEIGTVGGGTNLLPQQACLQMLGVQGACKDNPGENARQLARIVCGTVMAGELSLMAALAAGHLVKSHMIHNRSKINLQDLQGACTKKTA
How it was run: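 Human HMGCR catalytic domain (residues 426–888), N-terminal His-tagged, expressed in E. coli and IMAC-purified. Assay contains 9 U/L HMGCR, 150 μM HMG-CoA, 300 μM NADPH, 4 mM DTT and 0.1% Triton X-100 in 100 mM potassium phosphate, pH 7.4. NADPH consumption is followed by absorbance at 340 nm.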

[4] = target: T1, SUGCT; format: biochemical; conditions: HMG-CoA as CoA donor, 30 minutes

## O=C(O)CCCC(=O)O [Glutarate, glutarate]
[1]; with respect to HMG, increases apparent Km for HMG
  mode of inhibition: competitive inhibitor

## O=C(O)CCc1nc(-c2ccccc2)c(-c2ccccc2)o1 [oxaprozin]
[1]
  SUGCT inhibition at 10 μM (in words): inhibited

## CCCCC(=O)N(Cc1ccc(-c2ccccc2-c2nn[nH]n2)cc1)[C@H](C(=O)OCC)C(C)C [valsartan ethyl ester, Valsartan ethyl ester]
[2]
  effect on C5DC / activity in cells: did not observe a decrease in C5DC

## CCCCc1nc(Cl)c(CO)n1Cc1ccc(-c2ccccc2-c2nn[nH]n2)cc1 [losartan]
[1]; each ARB measured in duplicate at 10 μM
  activity of Angiotensin II Receptor Blockers on SUGCT (in words): inactive

## CCCCC(=O)N(Cc1ccc(-c2ccccc2-c2nnn[nH]2)cc1)[C@H](C(=O)O)C(C)C [Valsartan]
[1]
  SUGCT inhibition at 10 μM (in words): inhibited
[1]; IC50 (SUGCT inhibition), standard assay, 100 mM potassium phosphate pH 7.4
  IC50: 3.8 µM
[1]; read-out: inhibition of SUGCT at 10 μM
  inhibition at 10 µM: > 50%
[3]
  inhibition of HMGCR: did not inhibit
[2]
  effect on C5DC / activity in cells: did not observe a decrease in C5DC; also recorded: unable to detect activity
[4]
  conversion into a CoA ester by SUGCT: no evidence

## CC(C)c1nc(N(C)S(C)(=O)=O)nc(-c2ccc(F)cc2)c1/C=C/[C@@H](O)C[C@@H](O)CC(=O)O [rosuvastatin]
[1]; screening concentration 100 μM, coupled assay also detects HMGCR inhibitors
  result in high throughput screen of FDA approved library: one of our hits

Reference: publication PMC10871334 (bioRxiv, 2024)
